Granule exo inh: LAMP-1 surface exposure blockers, TALL-104 cells – cell-based, flow cytometry, MLPCN library, primary screen | TALL-104 LAMP-1 surface exposure; cells stimulated with thapsigargin and PMA | inhibition, % at 10 µM | 360,000 compounds, 0.66% hits | AID 651702, 2012;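 active = inhibition above about 55%, limit read from the data; inconclusive = no clear call, values can overlap the other calls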
H9c2 protect: cardioprotection against H2O2-induced cell death, primary screen, uHTS, H9c2 cells, ATPLite luminescence; H9c2 cardiomyocytes, H2O2 injury protection, 2 h; protection from H2O2 cell death, % at 20 µM; 360,000 compounds, 0.63% hits;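 active = compounds giving at least 50% protection of heart cells from peroxide-induced death in the single-dose screen, raw or plate-pattern-corrected value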
HNF4A DNA FP: change in binding of human HNF4A to DNA, primary screen, biochemical, fluorescence polarization, FITC-DNA; Hepatocyte nuclear factor 4-alpha (Homo sapiens), P41235; 1 h; activity change, % at 10 µM; 360,000 compounds, 0.3% hits; AID 1224865, 2016; in the data active = activity change above about 30%, passing the limit was not always enough
Target sequence (P41235 whole entry, looked up): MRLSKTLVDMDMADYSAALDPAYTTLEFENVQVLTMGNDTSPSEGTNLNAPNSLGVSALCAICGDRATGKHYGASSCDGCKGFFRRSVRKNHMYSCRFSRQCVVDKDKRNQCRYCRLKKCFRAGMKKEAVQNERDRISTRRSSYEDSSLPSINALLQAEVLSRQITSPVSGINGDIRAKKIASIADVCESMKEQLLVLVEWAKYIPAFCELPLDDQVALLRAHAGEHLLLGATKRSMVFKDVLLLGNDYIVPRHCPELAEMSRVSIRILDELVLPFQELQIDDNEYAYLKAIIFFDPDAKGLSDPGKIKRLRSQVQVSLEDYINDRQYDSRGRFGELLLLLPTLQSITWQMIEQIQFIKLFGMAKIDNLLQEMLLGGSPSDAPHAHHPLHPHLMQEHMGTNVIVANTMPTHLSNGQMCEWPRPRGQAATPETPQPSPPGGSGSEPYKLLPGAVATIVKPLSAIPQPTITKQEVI
SENP1 inh: human SENP1 catalytic domain inhibitors, primary screen, biochemical, FRET, uHTS; Sentrin-specific protease 1 (Homo sapiens), Q9P0U3; recombinant SENP1 catalytic domain, CyPet-SUMO1-YPet FRET cleavage; inhibition, % at 10 µM; 360,000 compounds, 0.21% hits;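 active = inhibition at least 30% at 10 µM, raw YFP signal under a set limit, fluorescence ratio 0.5 to 1.5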
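Compound: 10 µM single point, 0.5% DMSO; Test system: hSENP1 catalytic domain, recombinant; Timing: 50 min reaction at room temperature; Technique: FRET, CFP and YFP emission; Control set: no-enzyme wells low, DMSO-plus-enzyme wells high control.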
Pemphigus Ab inh: inhibitors of pemphigus antibody binding to DSG3, primary screen, biochemical, bead-based, flow cytometry, scFv-GFP | DSG3-coupled beads, scFv-anti-DSG3-GFP binding; stronger effect = lower value | Desmoglein-3 (Homo sapiens), P32926 | binding (percent of control), % at 10 µM | 310,000 compounds, 0.48% hits;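 active = binding more than 3 SD below its plate's average and above zero; inconclusive = below that plate limit but binding exactly zero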
Myeloid diff 2: induction of myeloid progenitor differentiation, primary screen, cell-based, flow cytometry, MLPCN library; 360,000 compounds, 1% hits; AID 624256, 2012; calls only at 10 µM; ER-HoxA9 myeloid progenitors, lysozyme-GFP differentiation;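 active = normalized GFP-positive differentiation at or above the plate's own cutoff, the solvent-only control mean plus 3 SD; inconclusive = no clear call, values can overlap the other calls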;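 also: cells exposed to compound for four days before flow analysis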
Granule exo CP1: inhibitors of lytic granule exocytosis, confirmation, TALL-104 cells, flow cytometry, Cherry Pick01; inhibition, % at 10 µM; shares compounds with Granule exo inh; AID 651954, 2012; LAMP-1 externalization; stimulated with PMA plus thapsigargin; 1,500 compounds, 11% hits; in the data active = inhibition above about 60%
Large screens that a line does not name were inactive (follow-up assays come after a bar, where shown). The list is not random: actives were taken first. Their share in the collection is about 3%.

CCC(=O)Nc1cc2[nH]c(=O)cc(C)c2cc1C	Granule exo inh 58.5 | Granule exo CP1 inactive
O=C(NC1(Cc2ccccc2)CCN(CCc2cccs2)C1=O)c1ccccc1 (centres undefined)	none
CC(C)(C)NC(=O)CSCc1ccc(Br)cc1	none
CCOC(=O)c1sc2c(c1C)c(=O)n(Cc1ccccc1)c(=O)n2CCN(C)C	none
Cc1c(Cl)cccc1NC(=O)Cn1nc(C)n2cccc2c1=O	Myeloid diff 2 inconclusive
CC(C)(CO)NC(=O)C(Cc1ccccc1)N1C(=O)c2ccccc2C1=O (centres undefined)	Pemphigus Ab inh inconclusive
Nc1c(Cl)cc(-c2csc(NC(CO)c3nc4ccccc4n3CCOCCO)n2)cc1Cl (centres undefined)	Granule exo inh 70.2 | Granule exo CP1 inactive
COc1ccccc1CNC(c1ccccc1)c1ccccc1	none
O=C(NCCc1c[nH]c2ccccc12)C(=O)Nc1cc2c3c(c1)CC(=O)N3CCC2	none
Cc1ccc(-n2c(C)cc3c2CC(C)(C)CC3=O)cc1C	none
COc1cccc(-c2ccc(NC(=O)C3CCCN(CCCn4nc(C)cc4C)C3)cc2)c1 (centres undefined)	none
COc1ccc(-c2nn(-c3ccccc3)cc2/C=C/C(=O)OCC(=O)Nc2ccccc2C#N)cc1	none
CC(=O)Nc1cccc(C(=O)OCC(=O)NNC(=O)c2ccc([N+](=O)[O-])cc2)c1	none
Fc1ccc(-c2cc3nc(-c4ccccc4)cc(N4CCN(CCN5CCOCC5)CC4)n3n2)cc1	Granule exo inh 73.2, Myeloid diff 2 active | Granule exo CP1 inactive
O=C(NC1CCN(Cc2ccccc2)CC1)C1CCN(S(=O)(=O)c2ccc(Cl)cc2)CC1	none (no result: Pemphigus Ab inh)
COc1cccc(CN2C(=O)C(C)N(C(=O)c3c(F)cccc3F)c3ccccc32)c1 (centres undefined)	Granule exo inh 56 | Granule exo CP1 inactive
Cc1nnc(SCC(=O)Nc2nccs2)o1	none (no result: Pemphigus Ab inh)
CCOc1ccc(N(CC(=O)NCCSCc2ccccc2)S(C)(=O)=O)cc1	none
O=C(CN1CCN(Cc2cccc3ccccc23)CC1)NCCc1ccccc1	Granule exo inh 77.6 | Granule exo CP1 inactive
N#Cc1cc(Oc2cccc3cccnc23)c(-n2nnc3ccccc32)cc1C#N	Granule exo inh 99.0 | Granule exo CP1 inactive
Cc1nc2ccccc2c(C)c1CC(=O)OC(C)C(=O)NC1(C#N)CCCCC1 (centres undefined)	none
COc1cc(NC(=O)c2cc(-c3ccccc3Cl)on2)cc(OC)c1OC	Granule exo inh 69.3, Myeloid diff 2 inconclusive | Granule exo CP1 inactive
O=c1[nH]c(-c2ccccc2)c(-c2ccccc2)o1	none
O=C(CNS(=O)(=O)c1c(F)cc(F)cc1Br)OCC(=O)N1CCCC1=O	Granule exo inh 61.2 | Granule exo CP1 inactive
CCOC(=O)/C(=N\Nc1ccc(Cl)cc1)Sc1nnc(-c2ccc(OC)cc2)n1C	none
COc1cc2c(cc1NC(=O)CSc1nnc(COc3ccc(Cl)cc3)n1C)oc1ccccc12	Granule exo inh 60.3 | Granule exo CP1 inactive
CCCn1c(O)c(C=Nc2ccccc2)sc1=S	none
Clc1ccc(CNc2ccc(N3CCN(Cc4ccccc4)CC3)cc2)cc1	Granule exo inh 66.8 | Granule exo CP1 inactive
CCOc1ccccc1N(CC(=O)NC1CCCCC1)S(=O)(=O)c1ccccc1	Granule exo inh 70.0 | Granule exo CP1 inactive
Cc1ccc(CN(C)C(=O)c2c(C)nn(-c3ccccc3)c2C)cc1	Granule exo inh 67.1 | Granule exo CP1 inactive
COc1ccc(OC)c(-c2csc(NC(=O)Cc3ccc(OC)c(OC)c3)n2)c1	Granule exo inh 63.7 (no result: Pemphigus Ab inh) | Granule exo CP1 inactive
COc1cccc(C(=O)Oc2ccc(/C=N/Nc3ccc(C(=O)O)cc3)cc2OC)c1	none
COc1ccc(-c2ccc3c(c2)S(=O)(=O)c2cccc(C(=O)NC4CC4)c2C3=O)cc1OC	none
O=C(Nc1ccc(S(=O)(=O)N2CCOCC2)cc1)c1cccc(Br)c1	none
Cc1ccc(C)c(NC(=O)CCN2CCCC(C)C2)c1 (centres undefined)	none
CCCCCc1c(-c2cccc(OC)c2)ncn1CCc1ccccc1OC	Granule exo inh 76.3 (no result: H9c2 protect, Pemphigus Ab inh) | Granule exo CP1 inactive
CCC1(C)CC(CCNS(=O)(=O)c2ccc(C)cc2)(c2ccc(C)cc2)CCO1 (centres undefined)	Granule exo inh 57 | Granule exo CP1 inactive
CCC(C)Nc1nc(-c2cccc(OC)c2O)nc2ccccc12 (centres undefined)	Granule exo inh 75.5 | Granule exo CP1 106.6
Cc1ccc(OCc2ccc(-c3ccccc3)cc2)c([N+](=O)[O-])n1	Granule exo inh 88.1 | Granule exo CP1 inactive
Cc1ccc(NC(=O)CN(C)CC(=O)Nc2ccc(N3CCOCC3)cc2)cc1F	Granule exo inh 98.6 | Granule exo CP1 inactive
COc1ccc(NC(=O)c2cc(-c3ccncc3)nc3ccccc23)c(OC)c1	none
CCOC(=O)c1cc(C)sc1NC(=O)CSC1=NCCS1	none
COc1ccc(-c2ccc(CCC(=O)O)n2-c2ccccc2OC)cc1	Granule exo inh 67.0 | Granule exo CP1 inactive
CCCCc1ccc(NC(=O)CSc2nc(=O)n(CCN(CC)CC)c3c2CCC3)cc1	Granule exo inh 83.6 | Granule exo CP1 inactive
CCN(CC(=O)Nc1ccccc1OC)C(=O)c1ccc(N(C)S(=O)(=O)c2ccc(C)cc2)cc1	none
Cc1ccc(S(=O)(=O)c2nc(-c3ccco3)oc2SCC(=O)NCC2CCCO2)cc1 (centres undefined)	Granule exo inh 89 | Granule exo CP1 inactive
COc1ccc(-c2cc(CNc3nc(NCc4ccccc4OC)nc4ccsc34)on2)cc1	Granule exo inh 66 (no result: Pemphigus Ab inh) | Granule exo CP1 inactive
CC1CCC(NC(=O)COC(=O)c2cccnc2Cl)CC1 (centres undefined)	none
CCOC(=O)C(=O)NCC(c1cccs1)S(=O)(=O)c1ccc(Cl)cc1 (centres undefined)	none (no result: Pemphigus Ab inh)

Screening results as filed in PubChem.
